# Source: ChEMBL document CHEMBL4145675, “2-Phenylquinoline S. aureus NorA Efflux Pump Inhibitors: Evaluation of the Importance of Methoxy Group Introduction” (J Med Chem, 2018)
# Active and inactive are the calls of the source. The calls are words filed in the database; no cut-off is given here.
# What was measured:
# [1] = system: Staphylococcus aureus; experiment: Antimicrobial activity against Staphylococcus aureus SA-1199B expressing wild type norA and co-expressing GrlA A116E mutant by microdilution method; type: organism-based; settings: in vivo
# Summary of the method: (§1)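 CLSI broth microdilution MIC of the compound alone. Strains: SA-K1902 (norA deleted), SA-K2378 (SA-K1902 carrying norA plus its promoter on multicopy plasmid pCU1), SA-1199B (norA overexpressing, GrlA A116E).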
# [2] = system: Staphylococcus aureus; experiment: Synergistic potentiation of ciprofloxacin-induced antimicrobial activity against Staphylococcus aureus SA-1199 at 0.78 to 100 ug/ml by microdilution method based Checkerboard assay; type: functional, organism-based
# [3] = molecular target: T1, Quinolone resistance protein NorA (Staphylococcus aureus) (UniProt P0A0J7); experiment: Inhibition of NorA in Staphylococcus aureus SA-1199B expressing GrlA A116E mutant assessed as synergistic potentiation of ciprofloxacin-induced antimicrobial activity at 0.78 to 100 ug/ml by microdilution method based Checkerboard assay
# T1 sequence (whole entry): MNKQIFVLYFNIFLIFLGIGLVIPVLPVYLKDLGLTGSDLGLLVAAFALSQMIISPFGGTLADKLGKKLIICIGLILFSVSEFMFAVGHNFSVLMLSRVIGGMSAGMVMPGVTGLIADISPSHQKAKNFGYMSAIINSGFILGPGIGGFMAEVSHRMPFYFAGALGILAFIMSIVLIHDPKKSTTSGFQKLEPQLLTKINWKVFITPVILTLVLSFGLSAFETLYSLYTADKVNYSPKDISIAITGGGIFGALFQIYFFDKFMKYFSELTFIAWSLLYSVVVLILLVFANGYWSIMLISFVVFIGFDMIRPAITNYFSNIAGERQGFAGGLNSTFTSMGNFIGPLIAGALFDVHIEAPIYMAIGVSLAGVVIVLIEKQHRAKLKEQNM
# [4] = Cytotoxicity in human HepG2 cells assessed as reduction in cell viability incubated for 24 hrs by ATP bioluminescence assay; type: cell-based
# Summary of the method: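 Cells were grown to confluence overnight in RPMI 1640 with 10% heat-inactivated fetal calf serum, penicillin and streptomycin. Monolayers were exposed for 24 h at 37 °C to scalar concentrations (0-250 µg/mL). Viability was read by ATP bioluminescence, each concentration in triplicate. CC50 is the concentration reducing cell number by 50% versus untreated controls.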
# [5] = system: Staphylococcus aureus; experiment: Antimicrobial activity against Staphylococcus aureus SA-1199B expressing wild type norA by microdilution method; type: organism-based; settings: in vivo
# Summary of the method: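 Broth microdilution MIC per CLSI guidelines. ATCC 25923 is norA wild-type. SA-1199B overexpresses norA and carries an A116E GrlA substitution.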
# [6] = system: Staphylococcus aureus; experiment: Antimicrobial activity against NorA deficient Staphylococcus aureus SA-K1902 by microdilution method; type: organism-based; settings: in vivo; summary of the method: as §1
# [7] = system: Staphylococcus aureus; experiment: Synergistic potentiation of EtBr-induced antimicrobial activity against mepA deficient Staphylococcus aureus SA-K2885 at 0.78 to 100 ug/ml by microdilution method based Checkerboard assay; type: organism-based; settings: in vivo
# Summary of the method: (§2)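 Checkerboard combination of EtBr with compound, using broth microdilution MICs. SA-K2886 (norA-deleted, pALC2073-mepA) and SA-K2885 (norA-deleted, empty pALC2073) were run with 0.05 µg/mL tetracycline in all experiments to induce the xyl/tetO promoter.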
# [8] = molecular target: T2, Multidrug export protein MepA (Staphylococcus aureus (strain NCTC 8325)) (UniProt Q2G140); experiment: Inhibition of MepA in Staphylococcus aureus SA-K2886 assessed as synergistic potentiation of EtBr-induced antimicrobial activity by measuring […] at 3.13 ug/ml by microdilution method based Checkerboard assay (reference value: 25 ug/ml); summary of the method: as §2
# T2 sequence (whole entry): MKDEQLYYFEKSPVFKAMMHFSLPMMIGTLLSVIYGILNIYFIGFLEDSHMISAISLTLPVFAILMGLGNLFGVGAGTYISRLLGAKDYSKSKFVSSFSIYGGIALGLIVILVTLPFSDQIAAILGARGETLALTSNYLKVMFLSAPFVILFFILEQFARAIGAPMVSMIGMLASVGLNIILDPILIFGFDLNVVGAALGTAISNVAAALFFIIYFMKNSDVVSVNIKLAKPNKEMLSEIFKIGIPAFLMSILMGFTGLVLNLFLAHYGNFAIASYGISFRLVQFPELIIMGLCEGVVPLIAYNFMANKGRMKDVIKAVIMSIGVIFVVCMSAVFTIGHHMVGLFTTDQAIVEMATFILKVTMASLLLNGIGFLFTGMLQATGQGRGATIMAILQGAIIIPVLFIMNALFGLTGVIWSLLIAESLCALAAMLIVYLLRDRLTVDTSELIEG
# [9] = Drug metabolism in mouse liver microsomes assessed as compound oxidation at 50 uM in presence of NADPH regenerating system incubated for 120 mins by UPLC/MS analysis; type: ADME, microsome; settings: 2 h
# Summary of the method: (§3)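 1 mg/mL mouse liver microsomes in 0.1 M Tris-HCl pH 7.4 with test compound at 50 µM, DMSO up to ~3%. Preincubated 5 min at 37 °C, then started with NADPH regeneration system. Stopped at 120 min with cold methanol and centrifuged. Supernatant analysed by UPLC/MS (ESI, tandem quadrupole).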
# [10] = Drug metabolism in mouse liver microsomes assessed as compound hydroxylation at 50 uM in presence of NADPH regenerating system incubated for 120 mins by UPLC/MS analysis; type: ADME, microsome; settings: 2 h; summary of the method: as §3
# [11] = molecular target: CYP3A4 (Homo sapiens, UniProt P08684); experiment: (§4) Inhibition of human recombinant CYP3A4 at 10 uM using beetle D-luciferin as substrate by CYP450-Glo assay; type: ADME; settings: recombinant CYP3A4, probe beetle D-luciferin
# Summary of the method: (§5)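 Luminescent P450-Glo assay in which recombinant human CYP3A4 or CYP2D6 converts a beetle D-luciferin derivative to D-luciferin. Compound was tested at 1 and 10 µM.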
# [12] = molecular target: T1, Quinolone resistance protein NorA (Staphylococcus aureus); experiment: Inhibition of NorA in Staphylococcus aureus SA-K2378 assessed as synergistic potentiation of ciprofloxacin-induced antimicrobial activity at 0.78 ug/ml by microdilution method based Checkerboard assay
# [13] = Selectivity index, ratio of CC50 for human THP1 cells to inhibition of NorA in Staphylococcus aureus SA-1199B expressing GrlA A116E mutant assessed as minimal potentiating drug concentration causing 8 fold reduction in ciprofloxacin MIC by microdilution method based Checkerboard assay; type: toxicity; settings: read-out: Selectivity Index
# Summary of the method: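 CC50 cells (HepG2 for […], THP-1 for […]) were grown to confluence in RPMI 1640 with 10% FCS, penicillin and streptomycin. They were exposed 24 h at 37 °C to 0–250 µg/mL. Viability was read by ATP bioluminescence, triplicate. CC50 is the concentration reducing cell number 50% versus untreated.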
# [14] = Drug metabolism in mouse liver microsomes assessed as oxidation at open piperidine ring or at hydroxylate at 50 uM in presence of NADPH regenerating system incubated for 120 mins by UPLC/MS analysis; type: ADME, microsome; settings: 2 h; summary of the method: as §3
# [15] = Drug metabolism in mouse liver microsomes assessed as compound demethylation at 50 uM in presence of NADPH regenerating system incubated for 120 mins by UPLC/MS analysis; type: ADME, microsome; settings: 2 h, in the assay text read “hydroxylation and ring opening” for “demethylation”; summary of the method: as §3
# [16] = molecular target: Cytochrome P450 3A4 (Homo sapiens, UniProt P08684); experiment: as §4; type: ADME; settings: recombinant enzyme, 10 µM; summary of the method: as §5
# Sequence of Cytochrome P450 3A4 (P08684 whole entry): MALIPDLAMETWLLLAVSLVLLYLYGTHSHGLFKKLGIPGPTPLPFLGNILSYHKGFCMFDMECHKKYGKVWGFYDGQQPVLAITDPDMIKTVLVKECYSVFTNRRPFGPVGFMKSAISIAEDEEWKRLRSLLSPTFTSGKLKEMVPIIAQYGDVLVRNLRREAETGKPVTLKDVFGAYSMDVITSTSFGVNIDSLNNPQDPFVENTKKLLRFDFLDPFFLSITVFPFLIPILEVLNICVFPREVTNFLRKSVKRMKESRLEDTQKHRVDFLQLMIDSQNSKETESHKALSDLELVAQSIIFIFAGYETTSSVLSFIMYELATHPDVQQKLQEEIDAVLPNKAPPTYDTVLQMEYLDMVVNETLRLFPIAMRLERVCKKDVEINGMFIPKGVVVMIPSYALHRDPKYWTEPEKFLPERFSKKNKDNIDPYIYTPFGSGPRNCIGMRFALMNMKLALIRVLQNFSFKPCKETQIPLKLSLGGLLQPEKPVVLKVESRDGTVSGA
# Sequence of CYP3A4 (P08684 whole entry): as above
Compound,MIC [1] [µM],inhibition [2],inhibition [3],CC50 at 24 h [4] [µg/mL],MIC [5] [µg/mL],MIC [6] [µg/mL],Activity [7],MIC [8] [µg/mL],Drug metabolism [9],Drug metabolism [10],inhibition at 10 µM [11] [%],fold change (FC) [12],selectivity ratio [13],Drug metabolism [14],Drug metabolism [15],inhibition (INH) [16]
CCCOc1ccc(-c2cc(OCCN3CCc4cc(OC)c(OC)cc4C3)c3cc(OC)c(OC)cc3n2)cc1,> 179,Active,Active,74,> 100,100,Non-Toxic,< 1.56,Metabolite_Detected,Metabolite_Detected,≤ 60,,,,,
CCCOc1ccc(-c2cc(OCCN3CCCCC3)c3cc(OC)ccc3n2)cc1,238,Active,Active,42,> 100,25,Non-Toxic,,,,,8,> 128,Metabolite_Detected,Metabolite_Detected,Not Active
